Active and inactive are the calls of the source. The rule behind the calls is not given here.
Columns and labels:
Macrophage [1] = test: Antiinflammatory activity in human macrophages assessed as decrease in CD142 level at 10 nM incubated for 7 days by flow cytometry analysis; assay type: functional, cell-based; details: time 7.0 day
Outline: (§1)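 PBMCs from healthy donors (dextran RBC sedimentation, Histopaque-1077) seeded in low-adhesion plates, 800,000 cells/well. Differentiated to macrophages over 7 days in RPMI-1640 with 10% human serum and 20 ng/mL GM-CSF, with 10 nM test agent or 0.05% ethanol vehicle. Lifted with 5 mM EDTA, Fc-blocked with gamma globulins, surface-stained, then fixed/permeabilized for Arg1. Median fluorescence intensities analyzed by PLS-DA and VIP scores.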

Neutrophil [2] = test: Induction of phagocytosis in human neutrophils assessed as clearance of pHrodo green conjugated Staphylococcus aureus at 0.001 to 10 nM measured after 2 hrs by hoechst 33342 staining based high content imaging analysis; assay type: functional, cell-based; details: dose 0.001-10 nM
Outline: (§2)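 Blood neutrophils from healthy donors, Hoechst 33342-stained, in X-VIVO15 with 2 mM L-glutamine and 1% pen/strep, 250,000 cells/well, adhered 30 min at 37 °C. Pretreated 15 min at 37 °C with 0.001–10 nM or 0.05% ethanol vehicle. Then given IgG-opsonized pHrodo particles (S. aureus 5 μg/well, E. coli 5 μg/well, zymosan 2.5 μg/well). Signal rise imaged over 2 h. Mean ± SEM, N = 6 donors.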

Macrophage [3] = test: Antiinflammatory activity in human macrophages assessed as increase in CD163 at 10 nM incubated for 7 days by flow cytometry analysis; assay type: functional, cell-based; details: time 7.0 day; outline: as §1
Neutrophil [4] = test: Induction of phagocytosis in human Neutrophil assessed as clearance of pHrodo red-conjugated Escherichia coli at 0.001 to 10 nM measured after 2 hrs by hoechst 33342 high content imaging analysis; assay type: functional, cell-based; details: dose 0.001-10 nM; outline: as §2
Neutrophil [5] = test: Induction of phagocytosis in human neutrophils assessed as clearance of pHrodo red-conjugated zymosan A particles at 0.001 to 10 nM measured after 2 hrs by hoechst 33342 staining based high content imaging analysis; assay type: functional, cell-based; details: dose 0.001-10 nM; outline: as §2
Macrophage [6] = test: Induction of phagocytosis in human macrophages assessed as clearance of pHrodo green conjugated Staphylococcus aureus at 0.001 to 10 nM measured after 2 hrs by hoechst 33342 staining based high content imaging analysis; assay type: functional, cell-based; details: dose 0.001-10 nM
Outline: (§3)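 Macrophages from donor PBMCs (7 days, RPMI-1640, 10% human serum, 20 ng/mL GM-CSF), 50,000 cells/well, adhered overnight, Hoechst-stained. Pretreated 15 min at 37 °C in RPMI-1640 with 0.001–10 nM or 0.05% ethanol vehicle. Opsonized pHrodo particles added (S. aureus or E. coli 5 μg/well, zymosan 2.5 μg/well). Phagocytosis imaged over 2 h. Mean ± SEM, N = 6 donors.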

Macrophage [7] = test: Antiinflammatory activity in human macrophages assessed as increase in arginase-1 level at 10 nM incubated for 7 days by flow cytometry analysis; assay type: functional, cell-based; details: time 7.0 day; outline: as §1
[8] = Retention time of the compound in human serum by RP-LC-MS/MS; assay type: ADME, cell-free
Outline: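 Pooled human serum (0.5 mL) mixed with 2 volumes cold MeOH containing d5-Maresin 1, held at −20 °C ≥45 min, then centrifuged. Automated C18 SPE at pH 3.5. Analyzed on a C18 Poroshell column at 0.5 mL/min with a MeOH/H2O/acetic acid gradient. MRM transition 361 > 199.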

Macrophage [9] = test: Antiinflammatory activity in human macrophages assessed as decrease in CD80 level at 10 nM incubated for 7 days by flow cytometry analysis; assay type: functional, cell-based; details: time 7.0 day; outline: as §1
Macrophage [10] = test: Induction of phagocytosis in human macrophages assessed as clearance of pHrodo red-conjugated zymosan A particles at 0.001 to 10 nM measured after 2 hrs by hoechst 33342 staining based high content imaging analysis; assay type: functional, cell-based; details: dose 0.001-10 nM; outline: as §3
Macrophage [11] = test: Induction of phagocytosis in human macrophages assessed as clearance of pHrodo red-conjugated Escherichia coli at 0.001 to 10 nM measured after 2 hrs by hoechst 33342 staining based high content imaging analysis; assay type: functional, cell-based; details: dose 0.001-10 nM; outline: as §3
Macrophage [12] = test: Antiinflammatory activity in human macrophages assessed as increase in MerTK level at 10 nM incubated for 7 days by flow cytometry analysis; assay type: functional, cell-based; details: time 7.0 day; outline: as §1

Activity (Macrophage [7]): Active | Retention_time [8]: 13.5 min
Compound: CC/C=C\C[C@H](O)/C=C/C=C\C/C=C\C=C\[C@@H](O)CCCCCC(=O)O
Activity (Macrophage [1]): Active | Activity (Neutrophil [2]): Active | Activity (Macrophage [3]): Active | Activity (Neutrophil [4]): Active | Activity (Neutrophil [5]): Active | Activity (Macrophage [6]): Active | Activity (Macrophage [9]): Active | Activity (Macrophage [10]): Active | Activity (Macrophage [11]): Active | Activity (Macrophage [12]): Active

— ChEMBL document CHEMBL5370653, “Stereoselective Synthesis, Pro-resolution, and Anti-inflammatory Actions of RvD5n-3 DPA” (J Nat Prod, 2023)
